In ChEMBL document CHEMBL3046445, “Steroid conjugates: Synthesis and preliminary biological testing of pro-juvenoids” (2010):

These compounds were tested on Pyrrhocoris apterus (assay: Inhibition of metamorphosis in freshly molted Pyrrhocoris apterus (red firebug) fifth-instar nymph assessed as compound dose per individual causing reduction in metamorphosis by topical screening test).
Assay type: functional
Summary of the method: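 Topical application with a Burkhard microapplicator; acetone alone served as the reference treatment. Ten insects per dose, three replicates. Insects were held in Petri dishes at 25 ± 0.5 °C, 16L:8D, 50 ± 5% RH, and checked daily. The degree of metamorphosis inhibition was scored morphologically after the next molt. ID-50 per individual was computed from linear regression tested by ANOVA.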

Row | SMILES | ID50
1 | CC(COc1ccc(Oc2ccccc2)cc1)Oc1ccccn1 (configuration not stated) [PYRIPROXYFEN] | 2.3 µg
2 | CCOC(=O)NCCOc1ccc(C[C@H]2CCCC[C@@H]2OC(=O)CCC(=O)O[C@H]2CC[C@@]3(C)C(=CC[C@H]4[C@@H]5CC[C@H]([C@H](C)/C=C/[C@@H](CC)C(C)C)[C@@]5(C)CC[C@@H]43)C2)cc1 | >5 µg
3 | CCOC(=O)NCCOc1ccc(C[C@@H]2CCCC[C@@H]2OC(=O)CC[C@@H](C)[C@H]2CC[C@H]3[C@@H]4[C@H](OC=O)C[C@@H]5C[C@H](O)CC[C@]5(C)[C@H]4C[C@H](OC=O)[C@]23C)cc1 | 0.062 µg
4 | CCOC(=O)NCCOc1ccc(C[C@@H]2CCCC[C@@H]2OC(=O)CC[C@@H](C)[C@H]2CC[C@H]3[C@@H]4[C@H](OC=O)C[C@@H]5C[C@H](OC=O)CC[C@]5(C)[C@H]4C[C@H](OC=O)[C@]23C)cc1 | 0.094 µg
5 | COC(C)(C)CCC[C@H](C)C/C=C/C(C)=C/C(=O)OC(C)C [METHOPRENE] | 0.01 µg
6 | CCOC(=O)NCCOc1ccc(C[C@H]2CCCC[C@@H]2OC(=O)CC[C@@H](C)[C@H]2CC[C@H]3[C@@H]4[C@H](OC=O)C[C@@H]5C[C@H](OC=O)CC[C@]5(C)[C@H]4C[C@H](OC=O)[C@]23C)cc1 | 1.775 µg
7 | CCOC(=O)NCCOc1ccc(C[C@H]2CCCC[C@@H]2O)cc1 (relative stereo) | 0.71 µg
8 | CCOC(=O)NCCOc1ccc(C[C@@H]2CCCC[C@@H]2OC(=O)CCC(=O)O[C@H]2CC[C@@]3(C)C(=CC[C@H]4[C@@H]5CC[C@H]([C@H](C)/C=C/[C@@H](CC)C(C)C)[C@@]5(C)CC[C@@H]43)C2)cc1 | 0.0185 µg
9 | CCOC(=O)NCCOc1ccc(C[C@@H]2CCCC[C@@H]2O)cc1 (relative stereo) | 0.001 µg
10 | CCOC(=O)NCCOc1ccc(C[C@H]2CCCC[C@@H]2OC(=O)CC[C@@H](C)[C@H]2CC[C@H]3[C@@H]4[C@H](OC=O)C[C@@H]5C[C@H](O)CC[C@]5(C)[C@H]4C[C@H](OC=O)[C@]23C)cc1 | >5 µg
11 | CCOC(=O)NCCOc1ccc(Oc2ccccc2)cc1 [PHENOXYCARB] | 0.09 µg

The compounds below were run on Pyrrhocoris apterus (assay: Inhibition of metamorphosis in freshly molted Pyrrhocoris apterus (red firebug) fourth-instar nymph assessed as compound dose per individual causing reduction in metamorphosis by oral drinking assay).
Assay type: functional
Summary of the method: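 Drinking assay: compound in acetone was added to distilled water with Tween-80 at 0.025, 0.25, 2.5 and 25 per microlitre. It was offered in cotton-plugged glass vials at the end of the fourth nymphal instar, with the acetone/water/Tween-80 mixture as reference. Ten insects per concentration, three replicates, 25 ± 0.5 °C, 16L:8D, 50 ± 5% RH. Metamorphosis inhibition was scored morphologically after the last ecdysis.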

Row | SMILES | ID50
12 | CC(COc1ccc(Oc2ccccc2)cc1)Oc1ccccn1 (configuration not stated) [PYRIPROXYFEN] | 25 µg
13 | CCOC(=O)NCCOc1ccc(C[C@H]2CCCC[C@@H]2OC(=O)CCC(=O)O[C@H]2CC[C@@]3(C)C(=CC[C@H]4[C@@H]5CC[C@H]([C@H](C)/C=C/[C@@H](CC)C(C)C)[C@@]5(C)CC[C@@H]43)C2)cc1 | >25 µg
14 | CCOC(=O)NCCOc1ccc(C[C@@H]2CCCC[C@@H]2OC(=O)CC[C@@H](C)[C@H]2CC[C@H]3[C@@H]4[C@H](OC=O)C[C@@H]5C[C@H](O)CC[C@]5(C)[C@H]4C[C@H](OC=O)[C@]23C)cc1 | 0.423 µg
15 | CCOC(=O)NCCOc1ccc(C[C@@H]2CCCC[C@@H]2OC(=O)CC[C@@H](C)[C@H]2CC[C@H]3[C@@H]4[C@H](OC=O)C[C@@H]5C[C@H](OC=O)CC[C@]5(C)[C@H]4C[C@H](OC=O)[C@]23C)cc1 | 0.051 µg
16 | COC(C)(C)CCC[C@H](C)C/C=C/C(C)=C/C(=O)OC(C)C [METHOPRENE] | 0.41 µg
17 | CCOC(=O)NCCOc1ccc(C[C@H]2CCCC[C@@H]2OC(=O)CC[C@@H](C)[C@H]2CC[C@H]3[C@@H]4[C@H](OC=O)C[C@@H]5C[C@H](OC=O)CC[C@]5(C)[C@H]4C[C@H](OC=O)[C@]23C)cc1 | 6.153 µg
18 | CCOC(=O)NCCOc1ccc(C[C@H]2CCCC[C@@H]2O)cc1 (relative stereo) | 0.5 µg
19 | CCOC(=O)NCCOc1ccc(C[C@@H]2CCCC[C@@H]2OC(=O)CCC(=O)O[C@H]2CC[C@@]3(C)C(=CC[C@H]4[C@@H]5CC[C@H]([C@H](C)/C=C/[C@@H](CC)C(C)C)[C@@]5(C)CC[C@@H]43)C2)cc1 | 4.989 µg
20 | CCOC(=O)NCCOc1ccc(C[C@@H]2CCCC[C@@H]2O)cc1 (relative stereo) | 0.0012 µg
21 | CCOC(=O)NCCOc1ccc(C[C@H]2CCCC[C@@H]2OC(=O)CC[C@@H](C)[C@H]2CC[C@H]3[C@@H]4[C@H](OC=O)C[C@@H]5C[C@H](O)CC[C@]5(C)[C@H]4C[C@H](OC=O)[C@]23C)cc1 | >25 µg
22 | CCOC(=O)NCCOc1ccc(Oc2ccccc2)cc1 [PHENOXYCARB] | 0.2 µg
